In PubChem BioAssay AID2300 (The Scripps Research Institute Molecular Screening Center, 2010):
Among all 320,000 compounds or so, about 380 (0.12%) were called active.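 Rule for the calls: active = percent inhibition above the cutoff of mean plus 3 SD of all tested compounds, set per screening campaign (cut at about 20% in these data); inactive = the rest.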 The list comes from a sample in which actives are over-represented; it also holds similar structures and randomly drawn compounds.

Each compound was assayed against Photoreceptor-specific nuclear receptor (Homo sapiens) (UniProt Q9Y5X4) (assay: disruption of NR2E3 corepressor interaction – biochemical, TR-FRET, GST-NR2E3, biotin-RetCOR, NR2E3 agonist project, primary screen (AID 2300;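 note: 0% = DMSO wells and 100% = biotin wells as full block of FRET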)). Conditions: 1536-well, at 4.78 µM, stronger effect = higher value.
Chain of Photoreceptor-specific nuclear receptor (Homo sapiens) (Q9Y5X4 whole entry, looked up): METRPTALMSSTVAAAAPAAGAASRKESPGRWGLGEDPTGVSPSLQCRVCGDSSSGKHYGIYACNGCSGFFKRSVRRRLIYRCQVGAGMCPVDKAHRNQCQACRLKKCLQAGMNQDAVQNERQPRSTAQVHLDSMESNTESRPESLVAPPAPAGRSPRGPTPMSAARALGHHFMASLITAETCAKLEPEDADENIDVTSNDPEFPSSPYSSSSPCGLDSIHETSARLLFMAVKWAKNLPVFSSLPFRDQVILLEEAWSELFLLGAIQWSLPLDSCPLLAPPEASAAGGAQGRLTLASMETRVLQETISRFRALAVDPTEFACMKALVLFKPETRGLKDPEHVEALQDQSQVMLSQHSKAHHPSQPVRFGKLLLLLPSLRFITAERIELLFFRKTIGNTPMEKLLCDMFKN
Summary of the method: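 Material: NR2E3–RetCOR corepressor complex / Incubation: Compound–protein incubation for 5 h at 4 °C / Dosing: compound at 4.8 µM, single dose / Detection: time-resolved FRET / Benchmarks: high control biotin, low control 0.6% DMSO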

Inhibition of corepressor binding, active:
Cc1cccc(NC(=O)c2sc3nc(N4CCOCC4)c4c(c3c2N)CCCC4)c1 27.8%
COc1cc2[nH]c(=S)n(Cc3ccc(C)o3)c(=O)c2cc1OC 23.2%
O=C1C(=O)N(CCN2CCOCC2)C(c2cccc(Cl)c2)/C1=C(/O)c1ccc2c(c1)OCO2 (stereo unspecified) 31.6%
N#Cc1ccccc1Sc1ccccc1C(=O)OCC(=O)NC1CCCCC1 26.6%

Inhibition of corepressor binding, inactive:
CC1C(=O)Nc2ccccc2N1C(=O)c1c(F)cccc1F (stereo unspecified) 0.31%
COc1ccc(C2CC(=O)Nc3sc(=N)c4c(N)c(C#N)c(N)nc4c32)cc1OC (stereo unspecified) -3.58%
CCOC(=O)c1c(NC(=O)CSc2nnc(CNc3ccc(C)cc3C)o2)sc(C)c1C -0.79%
CN(C(=O)CN1C(=O)NC(C)(CCc2ccccc2)C1=O)c1ccccc1 (stereo unspecified) 3.26%
COc1cc(OC)c(C(=O)N2CCCC2)cc1OC 2.23%
CSc1nc2c(c(=O)[nH]1)C(c1cccc(Cl)c1Cl)CC(=O)N2 (stereo unspecified) 5.66%
Cc1c(Cl)c([N+](=O)[O-])nn1CC(=O)NCCCN1CCOCC1 4.17%
CC1(C)C2CCC1(CS(=O)(=O)NCCc1c[nH]c3ccccc13)C(=O)C2 (stereo unspecified) -2.06%
Cc1ccc(CC(=O)Nc2ccc(S(=O)(=O)N3CCOCC3)cc2)cc1C 1.54%
CC(=O)COc1ccc2c(-c3ccccc3)cc(=O)oc2c1 3.24%
COc1cc2[nH]c(=S)n(Cc3ccc(F)cc3)c(=O)c2cc1OC -2.77%
Fc1ccc(CNc2nc3ccccc3n3nnnc23)cc1 -0.09%
COc1ccc(NC(=O)CN2C(=O)C(c3ccccc3)=NC23CCCCCC3)cc1OC 1.4%
COC(C)(C)[C@]12CC(O)(C(C)C)ON1[C@H]1CCCCC1N2O (stereo partly specified) -1%
CCc1ccc(CN(C)C(=O)C2CCC(=O)N(Cc3cccc(OC)c3)C2)nc1 (stereo unspecified) -4.58%
COc1ccc2cc(-c3[nH]ncc3CNCCn3nc(C)cc3C)ccc2c1 1.22%
COc1ccc(C(C(=O)NC2CCCCC2)N(C(=O)CCl)c2ccccc2Cl)cc1 (stereo unspecified) 3.2%
COc1cc(C(=O)Nc2ncccc2C)ccc1OCC(=O)N1CCOCC1 2.79%
COc1cc(C(=O)NCC(c2ccco2)N2CCCC2)ccc1OCc1ccccc1 (stereo unspecified) 2.49%
COCCNC(=O)CN1C(=O)CSc2ncccc21 4.79%
O=[N+]([O-])c1ccc(NC(=S)N2CCN(c3ccccn3)CC2)cc1 4%
O=C(Nc1nccs1)C1CCN(S(=O)(=O)c2ccc(Cl)c(C(F)(F)F)c2)CC1 5.22%
CC(=O)c1cccc(NC(=O)CN2C(=O)c3cccnc3Oc3ccc(Cl)cc32)c1 1.24%
O=C1C(=O)N(CCN2CCOCC2)C(c2ccccn2)/C1=C(/O)c1ccc(Cl)cc1 (stereo unspecified) -1.05%
Cc1nc(N2CCOCC2)c2c(C)c(C(=O)Nc3ccc(C(F)(F)F)cc3)sc2n1 -0.86%
CCOC(=O)c1ccc(N=C2SC(C(=O)NC)CC(=O)N2CCc2ccccc2)cc1 (stereo unspecified) -2.67%
Cc1csc(Nc2ccc(Cl)cc2)[n+]1-c1ccc(Cl)cc1 -0.2%
CCOc1ccc(C(=O)Nc2cc(Cl)ccc2-n2cncn2)cc1OC 1.32%
O=C(COc1coc(CN2CCN(c3ccccc3F)CC2)cc1=O)N1CCc2ccccc21 -1.02%
CCOc1ccc2nc(C(=O)N3CCCC(C)C3)sc2c1 (stereo unspecified) -1.62%
CCOc1cc(NC(=S)NCCCOC)c(OCC)cc1NC(=O)c1ccco1 1.79%
OC(c1ccccc1)c1nccn1Cc1ccccc1 (stereo unspecified) -1.45%
O=C(COC(=O)c1ccc(NS(=O)(=O)c2cccs2)cc1O)Nc1ccc(F)cc1 0.61%
CCOc1ccccc1Nc1ccc(C(=O)O)cc1[N+](=O)[O-] 0.59%
Cc1ccc(CN(N=Nc2nonc2N)c2nonc2N)c(C)c1 -0.3%
CCOC(=O)c1c(NC(=O)CN2C(=O)NC3(CCC(C)CC3)C2=O)sc(C)c1CC (stereo unspecified) 1.08%
O=C(N[C@@H](Cc1ccccc1)C(=O)OCc1ccccc1)c1nc[nH]c1C(=O)NC1CCNCC1 1.4%
